Source: PubChem
Sampled rows, rich in hits. Any-hit rate of the full collection: about 1.6%.
NR2E3 ag-1 = NR2E3 (human) agonism. AID 2300. inhibition of corepressor binding, % at 4.78 µM. Q9Y5X4. GST-NR2E3/biotin-RetCOR TR-FRET, 1536-well. hit rate 0.12% among 320,000;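 active = percent inhibition above the cutoff of mean plus 3 SD of all tested compounds, set per screening campaign, cut at about 20% in these data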;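 note: 0% = DMSO wells and 100% = biotin wells as full block of FRET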
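Material: NR2E3–RetCOR corepressor complex / Incubation: Compound–protein incubation for 5 h at 4 °C / Dosing: compound at 4.8 µM, single dose / Detection: time-resolved FRET / Benchmarks: high control biotin, low control 0.6% DMSO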
PG9 binder = small molecules binding HIV-1 gp120 antibody PG9 | AID 624416 | hit rate 0.43% among 360,000 | TR-FRET gp120-PG9 antibody binding | inhibition, % at 6.7 µM; in the data active = inhibition above about 8.5%
PKA-R1A act = activates the PKA-R1A holoenzyme complex; P00514+P68181; PKA-R1A dissociation, Cy5-IP20 fluorescence polarization; scaled: DMSO 0%, 113 µM cGMP 100%; activation, % at 11.4 µM; hit rate 0.083% among 340,000; AID 504707;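 active = percent activation above the mean of all tested compounds plus 3 SD, cut at about 19% in these data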;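 note: higher means more PKAc released from R1A so a rise in polarization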
PKA-R2B act = activators of human PKA-R2B complex; PKA-R2B holoenzyme dissociation, Cy5-IP20 fluorescence polarization; R2B truncated from residue 108, S112A mutant; 0% DMSO only, 100% 113 µM cGMP; activation, % at 11.4 µM; hit rate 0.079% among 340,000;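 active = activation above a cutoff set at the mean over all compounds plus 3 SD, cut at about 18% in these data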;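 note: higher means more holoenzyme dissociation and a rise in polarization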
NR1D1 modulator = modulates human Rev-erb alpha binding to DNA; P20393; Rev-erbα–FITC-DNA binding, fluorescence polarization, 90 min; activity, % at 10 µM; hit rate 0.79% among 370,000;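 active = activity above about 14%, limit read from the data; passing the limit was not always enough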;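 note: 0% = DMSO wells with 35 nM protein and 100% = DMSO wells with 750 nM protein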
Target sequence (P20393 whole entry, looked up): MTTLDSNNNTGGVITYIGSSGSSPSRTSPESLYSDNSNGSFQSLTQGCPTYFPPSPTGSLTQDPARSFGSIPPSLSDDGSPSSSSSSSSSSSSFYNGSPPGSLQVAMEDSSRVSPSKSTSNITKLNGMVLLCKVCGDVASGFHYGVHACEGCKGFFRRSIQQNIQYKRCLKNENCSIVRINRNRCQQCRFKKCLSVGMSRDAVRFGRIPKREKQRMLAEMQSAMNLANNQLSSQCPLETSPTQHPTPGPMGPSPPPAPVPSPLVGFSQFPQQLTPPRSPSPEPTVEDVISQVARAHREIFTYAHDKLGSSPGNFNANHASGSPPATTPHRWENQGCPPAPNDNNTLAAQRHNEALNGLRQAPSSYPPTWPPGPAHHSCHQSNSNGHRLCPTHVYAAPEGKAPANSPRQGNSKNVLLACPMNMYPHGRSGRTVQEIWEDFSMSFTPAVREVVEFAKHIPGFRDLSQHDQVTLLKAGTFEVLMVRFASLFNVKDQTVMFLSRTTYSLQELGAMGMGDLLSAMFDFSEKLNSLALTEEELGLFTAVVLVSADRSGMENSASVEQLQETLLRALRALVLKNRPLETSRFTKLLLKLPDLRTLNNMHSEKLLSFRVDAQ
NR2E3 ag-2 = agonists of human NR2E3 nuclear receptor. Q9Y5X4. CHO-S Gal4-NCOR/VP16-NR2E3 two-hybrid, luciferase. inhibition of corepressor binding, % at 3.98 µM. hit rate 0.35% among 360,000. AID 602229;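 active = inhibition above the mean of all tested compounds plus 3 SD, cut at about 70% in these data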;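 note: 0% = DMSO with NR2E3 transfected cells and 100% = cells lacking NR2E3 construct; higher means lower luciferase signal from less NR2E3 corepressor binding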
NR1D1 mod conf = confirmation of modulators of human Rev-erb alpha DNA binding; shares compounds with NR1D1 modulator; Rev-erb alpha FITC-DNA binding, fluorescence polarization, 90 min; activation, % at 25 µM; hit rate 61% among 3,000; AID 1259319;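 active = activation at or above a set limit, or at least 3 SD above the negative control mean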;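 note: 0% = 35 nM protein with DMSO and 100% = 750 nM protein high control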
RORg DNA counter = affects RORgamma DNA binding in a Rev-erb alpha counter-screen; purified RORgamma protein-FITC-DNA binding, fluorescence polarization; IC50, µM; AID 1259320; shares compounds with NR1D1 modulator; hit rate 8% among 910;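 active = Compounds whose fitted half-maximal concentration for disrupting protein-DNA binding is below 10 micromolar; the record names Rev-erb in its text, so the target is in doubt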
Starred values were filed as active, the others as inactive; i = inactive; · = no result shown.

SMILES	NR2E3 ag-1	PG9 binder	PKA-R1A act	PKA-R2B act	NR1D1 modulator	NR2E3 ag-2	NR1D1 mod conf	others
O=[N+]([O-])c1cccc(C2=Nn3c(nnc3-c3ccccc3)SC2)c1	·	·	·	·	-1	·	·
Nc1nc(-c2cccs2)c(-c2cccs2)s1	3	5	1	-12	282*	-1	244*	RORg DNA counter=i
COc1cc(OC)cc(-c2c(Sc3ccccc3)c3cc(-c4ccc(OC)c(F)c4)ccc3n2C)c1	·	8	·	·	21*	5	37*	RORg DNA counter=>40
N#Cc1cc(F)cc(OC[C@@H](O)CN2CCC(C(O)(c3ccccc3)c3ccccc3)CC2)c1	·	·	·	·	-2	·	·
CCN(CC)c1ccc(NC(=O)CSc2nnc(SCc3ccc(Cl)cc3)s2)cc1	·	·	·	·	0	·	·
Cn1ccnc1C(=O)c1cc(SCC(=O)NC2CC2)nc2ccccc12	0	1	-2	3	-3	-26	·
O=C1c2ccccc2C(c2nnnn2Cc2ccccc2)N1CCc1c[nH]c2ccccc12 (configuration not stated)	·	2	·	·	20*	-48	-5
O=C(Cn1nnc(-c2ccc(N3CCOCC3)cc2)n1)c1ccc(F)cc1	·	·	·	·	-4	·	·
CNc1c2cccc(C)c2nc2c(C(=O)NCCN(C)C)cccc12	·	-2	-11	-16	15*	35	8
CC1CCN(S(=O)(=O)c2ccc3c(c2)c(=O)c(C(=O)NCc2cccs2)cn3C)CC1	2	0	-9	1	29*	5	10
CCCc1cc(=O)oc2cc(OCC(=O)NCc3cccs3)ccc12	4	1	-5	-6	5	27	·
CCOC(=O)C1=C(c2ccccc2)NC(SCC(=O)Nc2ccc(C)cc2)=C(C#N)C1c1ccco1 (configuration not stated)	3	·	-3	3	6	-33	·
COc1ccc(NC(=O)c2ccc(C(=O)c3cc(OC)ccc3OC)cc2)cc1	4	·	-3	1	46*	2	33*	RORg DNA counter=>40
CC(C)CN1C(=O)[C@]2(CC(=O)N(C)C2c2ccccc2)c2cc(-n3cc(C4=CCCCC4)nn3)ccc21 (some centres not stated)	·	·	·	·	0	·	·
Cc1cccc(-c2noc(CCC(=O)NCc3ccco3)n2)c1	2	2	-10	-15	2	-22	·
Cc1cc(C)cc(NC(=O)c2cccc(NC(=O)c3ccco3)c2)c1	0	1	1	-8	5	-13	·
Cc1ccc(-c2cc(-c3nnc(SCC(=O)N4c5ccccc5Sc5ccc(Cl)cc54)n3N)[nH]n2)cc1	·	·	·	·	1	·	·
CCOC(=O)c1sc(NC(=O)c2cc3ccccc3o2)nc1C	3	3	-7	2	30*	-73	5
CCOC(=O)C(C)Sc1cc(CS(=O)(=O)c2ccccc2)nc(-c2ccccc2)n1 (configuration not stated)	-1	0	17	2	29*	8	36*	RORg DNA counter=>40
CCOC(=O)C(CN1CCCC1)c1ccccc1 (configuration not stated)	7	2	-11	-4	21*	-19	6
CCOC(=O)c1sc2nc(C)nc(Nc3ccccc3)c2c1C	3	-1	-1	-3	-1	-7	·
COc1ccc(Nc2nc(-c3ccccc3O)nc3ccccc23)cc1	1	0	-13	-1	-2	-31	·
C[C@@H]1OC(C2CCCCC2)N(C)[C@H]2C[C@H]3c4[nH]c5cccc(-c6cccc(F)c6)c5c4CCN3C(=O)[C@@H]12 (some centres not stated)	·	·	·	·	-3	·	·
C[C@H]1[C@H](NC(=O)c2ccc(Cl)cc2)CC[C@@]23CCCN2C(=O)CCC[C@@H]13	·	·	·	·	-5	·	·
COc1ccc2cc(/C=N/NC(=O)CN(c3ccccc3C)S(=O)(=O)c3ccccc3)c(Cl)nc2c1	0	3	2	0	29*	-18	8
SMILES	NR2E3 ag-1	PG9 binder	PKA-R1A act	PKA-R2B act	NR1D1 modulator	NR2E3 ag-2	NR1D1 mod conf	others
COC(=O)[C@]12C[C@H](CC(=O)N3CCCC3)C(=O)N(Cc3ccc(Cl)cc3Cl)C1=C[C@H](COCc1ccccc1)O[C@@H]2C	·	·	·	·	3	·	·
Cc1ccccc1S(=O)(=O)N1C(c2ccc(Cl)cc2)CC=C(C(=O)O)C1c1cccc(Cl)c1 (configuration not stated)	·	0	·	·	3	·	·
CN1CC=C(c2ccccc2)N(c2ccc(Cl)cc2)C1=O	·	·	·	·	10	·	·
COc1nc2c(C)cccc2cc1-c1noc(-c2ccco2)n1	1	6	-4	-1	20*	-13	15
COc1ccc(C(=O)CSc2nnc(-c3n[nH]c4c3CCC4)n2N)cc1OC	·	·	·	·	-1	·	·
CC1CC(C)CN(S(=O)(=O)c2ccc3c(c2)n(C)c(=O)c(=O)n3C)C1 (configuration not stated)	1	2	-7	-8	66*	-16	0
Cc1ccc(-c2nc3c(c(=O)c4ccccc4n3C)c(=O)n2-c2ccccc2)cc1	4	2	8	-12	26*	6	19*
Cc1c(C)c2cc3c(C)coc3cc2oc1=O	3	-1	-12	-3	5	23	·
COc1ccc2nc(C(F)(F)C(F)(F)F)c(C#N)c(N)c2c1	1	-2	-7	-13	46*	12	28*
O=C(/C=C/c1ccc(OCCCF)cc1)Nc1ccnc(-c2cccnc2)n1	-1	8	9	1	24*	-2	22*
Cc1ccc(NC(=O)Cn2nc(-c3ccccc3Cl)ccc2=O)c(Br)c1	-5	2	-4	3	4	-21	·
CCCCNc1c(-c2ccc(Sc3ccc(OC)cc3)cc2)nc2cc(C)ccn12	·	4	-13	3	21*	-7	11
O=C(Nc1ccc(C(F)(F)F)cc1)OC1CCC12CCC(c1ccccc1)CC2 (configuration not stated)	·	·	·	·	-1	·	·
Cc1ccc2[nH]c(=O)c(CN(C(=O)c3cccs3)c3ccccc3)cc2c1	-1	-3	1	-2	52*	-13	96*	RORg DNA counter=>40
CCOC(=O)[C@@]12CN(C(=O)OC(C)(C)C)CC=C1N(Cc1ccc(OC)cc1)C(=O)[C@H]2CC(=O)NCCCOC	·	·	·	·	2	·	·
COc1ccccc1C(=O)Nc1ccc2oc(-c3ccc(F)cc3)nc2c1	-1	0	-9	-5	36*	-26	33*	RORg DNA counter=i
C[C@H]1C2CC(OC(=O)Nc3cccc(C(F)(F)F)c3)C(C2)[C@H]2CCCCN21 (some centres not stated)	·	·	·	·	-2	·	·
COC(CNC(=O)[C@H](Cc1c[nH]c2ccccc12)NC1(C(=O)NC(c2ccccc2)c2ccccc2)CCCCC1)OC	·	·	·	·	-5	·	·
